Screening results from PubChem.
T cruzi repl: inhibitors of intracellular T. cruzi growth, primary screen, luminescence, NIH3T3 host cells; T. cruzi beta-gal in NIH3T3, 90 h; inhibition, % (no concentration beside the values); 300,000 tested, 1.4% active; AID 1885, 2009;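 active means mean inhibition across valid replicates above about 55%, limit read from the data; inconclusive means mean below that limit but half or more replicates reach it; inactive means mean below it, under half of replicates reach it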;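 further: signal also drops with host cell toxicity which is not excluded here; 0% = plate median of DMSO wells and 100% = zero luminescence signal; higher percent means less beta-gal luminescence so fewer parasites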
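assay system = mouse NIH/3T3 fibroblasts infected with β-gal-expressing T. cruzi Tulahuen C4 | input = 5,000 NIH/3T3 host cells per well | buffer or medium = DMEM plus 2% FBS | timing = 3 h host attachment, then at least 90 h co-culture | measured by = GalScreen luminescence, 60 min | evaluation = luminescence reflecting intracellular parasite burden, expressed as percent inhibition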
CSC inhib: cancer stem cell viability inhibitors, primary screen, luminescence; cancer stem cell-like cells viability; inhibition, % at 7.5 µM; 300,000 tested, 1.1% active; in the data active means inhibition above about 75%; inconclusive means no clear call, values can overlap the other calls; tested in HMLE shEcad cells
XBP1 UPR activ: activators of adaptive XBP1 UPR arm, primary screen, cell-based, CHO-XBP1 luciferase reporter, luminescence, uHTS; IRE1-XBP1 UPR activation; percent of tunicamycin response, DMSO as zero; activation, % at 20 µM; 330,000 tested, 0.33% active;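 active means versus positive control, 20 µM dose yields 30% or more activation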;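 further: 100% = tunicamycin at 10 µg/mL and 0% = DMSO only wells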
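Material: CHO-XBP1 cells stably carrying IRE1-XBP1-driven luciferase reporter / Amount: 1000 cells per well / Compound: 20 µM, 1% DMSO / Times: 6 h treatment, 37 °C / Detection: luciferase luminescence / Measure: % activation of reporter signal versus tunicamycin and DMSO controls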
Beta apoptosis: inhibitors of cytokine-induced beta cell apoptosis, primary screen, luminescence. INS-1E cytokine-induced death, ATP luminescence, 48 h; percent of positive-control rescue, neutral wells zero. protection from apoptosis, % (test concentration not listed). 300,000 tested, 0.8% active. AID 435005, 2010;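 active means Every replicate reaches about 75%, or at least half do and their mean reaches it too, limit read from the data; inconclusive means At least half of replicates reach the limit but their mean does not; inactive means Under half of replicates reach the limit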;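 further: 0% = cytokine-treated negative control wells and 100% = positive control rescue; higher means more ATP so stronger rescue from cytokine killing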
Mdm2 MdmX PPI: inhibitors of human Mdm2-MdmX association, primary screen, cell-based, luminescence, split luciferase, SaOS-2, uHTS; 330,000 tested, 3% active; inhibition, % at 8 µM; AID 485346, 2010; SaOS-2 split-luciferase Mdm2/MdmX complementation; Protein Mdm4 (Homo sapiens) + E3 ubiquitin-protein ligase Mdm2 (Homo sapiens), …;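 active means inhibition of at least 50% at 8 µM in the primary screen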
Target sequence (O15151 whole entry, looked up): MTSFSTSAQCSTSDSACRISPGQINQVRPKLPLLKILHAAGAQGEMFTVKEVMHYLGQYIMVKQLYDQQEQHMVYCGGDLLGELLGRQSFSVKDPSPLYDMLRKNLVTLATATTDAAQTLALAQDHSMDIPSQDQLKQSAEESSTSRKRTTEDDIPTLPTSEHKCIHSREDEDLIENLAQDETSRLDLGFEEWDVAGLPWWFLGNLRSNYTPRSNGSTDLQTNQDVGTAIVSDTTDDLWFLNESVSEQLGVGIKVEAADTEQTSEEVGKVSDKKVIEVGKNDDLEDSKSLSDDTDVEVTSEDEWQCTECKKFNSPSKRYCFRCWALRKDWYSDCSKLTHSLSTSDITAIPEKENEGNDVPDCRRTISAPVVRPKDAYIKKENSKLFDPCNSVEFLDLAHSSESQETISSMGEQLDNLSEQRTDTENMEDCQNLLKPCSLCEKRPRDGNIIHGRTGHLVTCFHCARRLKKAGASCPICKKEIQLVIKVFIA
Target sequence (Q00987 whole entry, looked up): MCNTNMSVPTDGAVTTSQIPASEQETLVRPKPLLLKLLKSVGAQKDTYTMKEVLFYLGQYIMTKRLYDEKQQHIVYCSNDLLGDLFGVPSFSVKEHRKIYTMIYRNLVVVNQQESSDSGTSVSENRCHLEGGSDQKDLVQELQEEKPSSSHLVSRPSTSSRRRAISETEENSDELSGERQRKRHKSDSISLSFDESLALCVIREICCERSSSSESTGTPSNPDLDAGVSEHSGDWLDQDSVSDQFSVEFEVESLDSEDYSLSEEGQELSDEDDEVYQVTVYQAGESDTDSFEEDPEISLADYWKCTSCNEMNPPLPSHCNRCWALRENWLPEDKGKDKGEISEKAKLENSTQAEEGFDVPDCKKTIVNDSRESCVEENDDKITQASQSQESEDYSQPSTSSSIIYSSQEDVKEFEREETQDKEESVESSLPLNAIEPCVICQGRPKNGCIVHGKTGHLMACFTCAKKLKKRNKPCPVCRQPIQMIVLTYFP
CHOP UPR activ: activators of apoptotic CHOP UPR arm, primary screen, cell-based, CHO-CHOP luciferase reporter, luminescence, uHTS; UPR activation; percent of tunicamycin response over DMSO baseline; activation, % at 10 µM; 330,000 tested, 0.34% active; AID 449763, 2010;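 active means at 10 µM dose, activation of 40% or more, normalized to positive control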;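 further: 100% = tunicamycin at 10 µg/mL and 0% = DMSO alone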
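Material: CHO-CHOP cells, stable luciferase reporter of PERK-eIF2a-CHOP signalling; quantity: 500 reporter cells seeded per well; buffer or medium: F12 medium containing 10% fetal bovine serum; compound: one dose, 10 µM in 0.5% DMSO; incubation: 6 h compound treatment, 37 °C; measured by: Steady-Glo luciferase luminescence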
Mdm2-MdmX conf: Mdm2-MdmX complex disruptors, retested hits, confirmation, luminescence, single concentration; inhibition, % at 8 µM; AID 489028, 2010; Mdm2-MdmX binding, luminescent assay; shares compounds with Mdm2 MdmX PPI; 10,000 tested, 55% active; in the data active means inhibition above about 40%
FLuc counter: full-length luciferase signal inhibition, confirmation, counter-screen for Mdm2/MdmX interaction inhibitor project, cell-based, single concentration, SaOS-2 | shares compounds with Mdm2 MdmX PPI | SaOS-2 full-length luciferase counterscreen, luminescence | inhibition, % at 8 µM | 6,200 tested, 77% active | AID 504607, 2011;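 active means mean inhibition at 8 µM reaching about 37%, which flags the compound as non-specific, limit read from the data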;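 further: p53-null SaOS-2 cells with luciferase driven by a doxycycline-inducible promoter; compound on cells about two nights before reading with doxycycline added after day one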
An asterisk follows results filed as active; ? = inconclusive; / = no result given. An excerpt weighted towards active compounds, which were near 5% of everything screened.

SMILES	T cruzi repl	CSC inhib	XBP1 UPR activ	Beta apoptosis	Mdm2 MdmX PPI	CHOP UPR activ	Mdm2-MdmX conf	FLuc counter
Cc1cc2c(cc1C)-c1nnc(-c3ccc4ccccc4n3)n1C(C)(C)C2	7	-8	1	1	70*	-1	-1	/
COc1cccc(CNc2ncnc3ccc(-c4c(C)noc4C)cc23)c1	/	12	0	-15	85*	2	73*	31
COc1ccc(CN2C(=NC(=O)C3CC3)SC3CS(=O)(=O)CC32)cc1 (stereo not drawn)	-4	-2	0	-1	9	0	/	/
O=C(Nc1ccc2oc(-c3ccncc3)nc2c1)c1cccs1	-17	-6	4	6	-9	2	/	/
O=C(c1nn2c(C(F)(F)F)cc(-c3ccco3)nc2c1Br)N1CCCc2ccccc21	1	68	-2	6	57*	0	44*	48*
COc1ccc(-c2noc3c2-c2nc(-c4ccccc4F)sc2CC3)cc1	-16	65	-1	4	-3	0	/	/
COc1cc2sc(-c3ccccc3OC)c(-c3ccc(OCCN4CCOCC4)cc3)c2cc1OC	/	/	1	/	61*	2	9	/
N#CCSc1nc2ccccc2c2nc3ccccc3n12	-9	85*	23	103*	87*	2	63*	87*
COc1cc(C(=S)N2CCN(c3ccccc3Cl)CC2)cc(O)c1O	18	41	7	-4	32	-1	/	/
O=C1CC(c2cccc(Br)c2)c2cc3c(cc2N1)CCC3 (stereo not drawn)	28	/	3	/	67*	1	42*	68*
O=c1cnnc(N/N=C/c2ccccn2)[nH]1	53	120*	1	106*	82*	-3	88*	53*
O=C(Cn1cnc2sc(-c3ccccc3)cc2c1=O)NCc1ccccc1	-15	/	-2	/	77*	0	56*	56*
CC(C)CCn1c(=O)c2ccccc2n2c(CCC(=O)NC3CCN(Cc4ccccc4)CC3)nnc12	24	/	-2	2	77*	0	58*	49*
S=C(Nc1ccccc1Cl)N1CCOCC1	-9	-15	-2	-2	-11	-1	/	/
O=C(/C=C/c1ccc([N+](=O)[O-])cc1)c1ccco1	-4	0	0	/	10	1	/	/
CC(=O)NC(c1ccc(C)cc1)c1cc([N+](=O)[O-])c2cccnc2c1O (stereo not drawn)	55*	104*	-3	71	68*	2	68*	25
Cc1ccc(C(=O)N2CCOCC2)cc1S(=O)(=O)N1CCCCC1	7	4	-4	-7	10	0	/	/
O=C(Nc1cc(S(=O)(=O)Nc2ccc(Cl)cc2)ccc1N1CCCCC1)c1ccc(F)cc1	19	90*	2	112*	72*	3	35	/
COc1ccccc1/C=N/NC(=O)CSc1ccc2ccccc2n1	-8	31	3	2	12	3	/	/
COc1ccc(CC(=O)Nc2cccc(-c3nnc(-c4ccco4)o3)c2)cc1	32	19	1	20	26	0	/	/
O=C(c1ccc2c(Cl)c3c(nc2c1)CCCC3)N1CCC(N2CCCCC2)CC1	41	27	2	-2	58*	-2	25	/
COC(=O)CC(c1ccc(C(C)C)cc1)n1cccc1 (stereo not drawn)	-16	5	5	-6	-15	1	/	/
COC(=O)N/N=C/c1cccc(OCCSc2ccc(Cl)cc2)c1	16	35	0	3	-59	0	/	/
c1ccc(-c2noc(-c3ccc4ccccc4c3)n2)nc1	7	19	-7	15	80*	-9	83*	27
Cc1ccc(C)c(-c2nnc(NC(=O)Cc3ccc(F)cc3)o2)c1	-29	42	-2	-2	52*	-2	22	/
SMILES	T cruzi repl	CSC inhib	XBP1 UPR activ	Beta apoptosis	Mdm2 MdmX PPI	CHOP UPR activ	Mdm2-MdmX conf	FLuc counter
O=C(/C=C/c1c(F)cccc1Cl)NCc1ccc2c(c1)OCO2	5	5	-4	/	-6	2	/	/
CN(C)C=NC(=O)c1[nH]c2ccc(Cl)cc2c1-c1ccccc1	-4	66	5	-19	80*	10	35	/
Oc1ccc(Cl)cc1CNCc1ccc(Cl)cc1	/	9	5	-7	25	3	/	/
O=C(Nc1cccnc1)c1ccc(N2CCOCC2)c([N+](=O)[O-])c1	-6	-20	-1	-10	-3	4	/	/
COC(=O)c1[nH]c2ccc(Br)cc2c1NC(=O)CN1CCN(C2CCCCC2)CC1	49	21	8	-11	99*	8	99*	51*
CCCCN(c1ccc(C(=O)OC)cc1)S(=O)(=O)c1ccccc1	13	-6	-1	1	62*	0	2	/
O=C(O)CCC(=O)Nc1cccc(-c2nc3ccccc3o2)c1	-2	/	-3	/	5	1	/	/
COc1ccc(OC2C(=O)N(Cc3ccc(F)cc3)C2c2ccc(OC)c(OC)c2)cc1 (stereo not drawn)	25	/	0	/	-13	-2	/	/
Cn1cc(CN2CCCC(CO)(Cc3cccc(Cl)c3)C2)cn1 (stereo not drawn)	22	10	2	3	8	-1	/	/
Cc1ccc(S(=O)(=O)c2nc(S(C)(=O)=O)sc2N2CCCCC2C)cc1 (stereo not drawn)	9	-7	-5	0	57*	-2	41*	40*
O=C1CC(c2cc(F)ccc2F)c2cc3c(cc2N1)CCC3 (stereo not drawn)	-11	54	-2	-1	52*	-2	52*	72*
Clc1ccccc1/C=C/c1nc(-c2ccccn2)no1	7	15	-10	4	66*	-7	54*	95*
